Compounds with a hit are over-represented: about 3.3% of the library has one in this group of screens.
TDP2 inh – TDP2 (human) inhibition, absorbance primary screen. inhibition, % at 12.8 µM. actives 0.34% (n = 370,000). recombinant TDP2, T5PNP hydrolysis, p-nitrophenol absorbance 415 nm;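 active = inhibition above the mean of all tested compounds plus 3 SD, set per campaign, cut at about 25% in these data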
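Assay system: recombinant human TDP2 / Reagent: T5PNP substrate at 5 mM, a TopII-DNA adduct mimic / Measured by: epi absorbance from released p-nitrophenol / Evaluation: % inhibition relative to enzyme-containing and enzyme-free wells / Control set: enzyme-free and DMSO wells / Replicates: each compound tested once, singlicate / Schedule: enzyme reaction with compound for 2 h at 37 °C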
UHRF1 MBD2 ctr – UHRF1 methyl-DNA binding inhibition; UHRF1 binding to methylated oligo, TR-FRET; inhibition, % at 4.4 µM; actives 0.75% (n = 370,000); Q96T88; in the data active = inhibition above about 21%;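 also: UHRF1 SRA domain binding a hemimethylated CpG hairpin DNA probe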
Target sequence (Q96T88 whole entry, looked up, the tested form may be a part): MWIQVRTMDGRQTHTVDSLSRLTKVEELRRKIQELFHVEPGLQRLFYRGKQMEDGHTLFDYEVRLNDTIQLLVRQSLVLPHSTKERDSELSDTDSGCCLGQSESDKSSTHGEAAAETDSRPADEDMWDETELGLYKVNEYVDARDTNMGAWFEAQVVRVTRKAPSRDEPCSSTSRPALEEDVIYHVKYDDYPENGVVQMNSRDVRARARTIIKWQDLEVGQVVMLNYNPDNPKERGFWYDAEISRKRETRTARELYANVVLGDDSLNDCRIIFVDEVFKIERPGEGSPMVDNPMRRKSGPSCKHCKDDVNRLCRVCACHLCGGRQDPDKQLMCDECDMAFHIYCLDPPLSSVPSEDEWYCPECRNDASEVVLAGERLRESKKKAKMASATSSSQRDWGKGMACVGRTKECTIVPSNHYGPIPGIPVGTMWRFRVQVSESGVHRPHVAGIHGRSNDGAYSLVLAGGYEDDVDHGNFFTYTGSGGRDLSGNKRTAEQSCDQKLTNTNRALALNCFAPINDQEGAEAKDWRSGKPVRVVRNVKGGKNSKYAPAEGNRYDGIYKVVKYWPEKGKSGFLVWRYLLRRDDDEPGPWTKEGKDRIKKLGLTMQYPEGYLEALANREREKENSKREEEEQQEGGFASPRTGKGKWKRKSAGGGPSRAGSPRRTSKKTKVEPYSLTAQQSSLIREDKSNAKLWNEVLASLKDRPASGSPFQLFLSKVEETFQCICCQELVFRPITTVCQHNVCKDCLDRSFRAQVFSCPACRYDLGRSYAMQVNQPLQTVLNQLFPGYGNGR
LEDGF integ inh – blocks HIV-1 LEDGF/p75-dependent DNA integration; actives 0.64% (n = 370,000); inhibition, % at 3.7 µM; TR-FRET IN-LEDGF/p75 DNA integration, Eu/Cy5;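 active = inhibition above the screen-wide mean plus 3 SD, cut at about 13% in these data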;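 also: signal is the Cy5 over europium emission ratio at 671 and 618 nm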
PRMT1 inh – inhibitors of human PRMT1 | Q99873 | recombinant PRMT1, activity-based probe fluorescence polarization | inhibition, % at 2.79 µM | actives 1.3% (n = 370,000);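 active = inhibition above about 21% made by adding two undisclosed values, limit read from the data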
MBD2 inh – inhibitors of human MBD2 binding to methylated oligonucleotide; TR-FRET; inhibition, % at 4.4 µM; actives 0.31% (n = 370,000); AID 686964; in the data active = inhibition above about 13%
SIAE primary – human SIAE inhibition, primary screen | Q9HAT2 | SIAE FP-Rh probe binding, fluorescence polarization | inhibition, % at 9.66 µM | actives 0.69% (n = 370,000);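 active = inhibition above a cutoff: mean of compounds within the control limits plus 3 SD of those, cut at about 17% in these data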
SIAE inh conf – confirmation of human SIAE inhibitors | actives 13% (n = 2,300) | inhibition, % at 9.66 µM | SIAE FP-Rh activity-based probe, fluorescence polarization | AID 1117263 | shares compounds with SIAE primary;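 active = mean inhibition of the replicates above the hit cutoff set in the primary screen, cut at about 17% in these data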;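 also: inhibitors lower polarization as more probe stays unbound to SIAE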
Large screens that a line does not name were inactive (follow-up assays come after a bar, where shown).

COc1cccc(CN2CCc3[nH]c(=S)[nH]c(=O)c3C2)c1	SIAE primary 22 | SIAE inh conf inactive
COc1ccc(/C=N/n2c(-c3ccccc3)n[nH]c2=S)cc1	SIAE primary 22 | SIAE inh conf inactive
C(=C\c1ccccc1)/CN1CCN(C(c2cc3ccccc3o2)c2nnnn2-c2ccc3c(c2)OCCO3)CC1 (stereo not drawn)	none
Cc1ccc(OCCn2cc(/C(N)=N/O)c3ccccc32)cc1C	SIAE primary 19.7 | SIAE inh conf inactive
COc1ccc(CCN2C(=O)CC(C(N)=O)SC2=Nc2ccc(F)cc2)cc1OC (stereo not drawn)	SIAE primary 20 | SIAE inh conf inactive
CC(=O)Nc1ccc(CNc2nc(NC(C)C)nc3cc(-c4ccccc4)sc23)cc1	SIAE primary 55 | SIAE inh conf 53
CN(C)c1cccc(CNC(=O)c2csc([C@@H]3O[C@H](CO)[C@H](O)[C@H](O)[C@H]3O)n2)c1	SIAE primary 20 | SIAE inh conf inactive
CC(=O)c1cccc(S(=O)(=O)N2CCC(C(=O)Oc3ccc(-c4nnco4)cc3)CC2)c1	SIAE primary 22 | SIAE inh conf inactive
Cc1ccc(OCC(=O)OCc2nc3scc(-c4ccccc4)c3c(=O)[nH]2)cc1C	SIAE primary 18 | SIAE inh conf inactive
CCN(CC)CC(O)COc1ccc2c(c1)OCO2 (stereo not drawn)	none
O=C(CNC(=O)C1CCCCC1)Nc1ccccc1Cl	SIAE primary 80.5 | SIAE inh conf inactive
CCOc1ccc(OCC)c(NC(=O)Nc2ccc3c(c2)N(C)C(=O)CS3)c1	SIAE primary 21.8 | SIAE inh conf inactive
CCCCCCCCCCCCCCCC[n+]1ccc(C(N)=O)cc1	none
CC(CCN1CCC(C(O)(c2ccccc2)c2ccccc2)CC1)Oc1cccc(F)c1 (stereo not drawn)	none
O=C(O)c1cccc(N2C(=O)c3cccc4c(Cl)ccc(c34)C2=O)c1	none
Nc1cccc(C(=O)OCC(=O)Nc2cccc3c2C(=O)c2ccccc2C3=O)c1	none
C#CCNC(=O)C[C@H]1C[C@@]2(C(=O)OC)C(=C[C@H](COCc3ccccc3)O[C@@H]2C)N(CCc2ccc(OC)c(OC)c2)C1=O	none
COC(=O)C1CN(Cc2ccc(OC)cc2)CCS(=O)(=O)N1Cc1ccccc1 (stereo not drawn)	none
COc1ccc(-c2c(C(=O)c3ccccc3)[nH]c(N)c2C(=O)c2ccccc2)cc1OC	none
COc1ccc2c(c1)c(/C=N/Nc1nc3ccccc3[nH]1)c(C)n2C	SIAE primary 31.5 | SIAE inh conf 29.8
NC(Cc1ccc(C(F)(F)F)cc1)c1csc(NC(=O)Nc2ccccc2Cc2ccccc2)n1 (stereo not drawn)	SIAE primary 17.1 | SIAE inh conf 22.7
CC(C)(C)NC(=O)C(c1ccccc1F)n1c(=O)c(-c2ccco2)nc2ccccc21 (stereo not drawn)	none
O=C(NCCCc1ccccc1)[C@H](Cc1c[nH]c2ccccc12)NC1(C(=O)NCCc2c[nH]c3ccccc23)CCC1	none
CCn1c(=O)n(CC)c2cc(N3CCCC3)c(NC(=O)c3ccc(F)cc3)cc21	SIAE primary 18 | SIAE inh conf inactive
O=C(C1CCN(S(=O)(=O)c2ccc3[nH]c(=O)oc3c2)CC1)N1CCCN(Cc2ccccc2)CC1	none
C=CCN1[C@H](Cc2ccccc2)COc2cccc(N3CCSCC3)c2S1(=O)=O	none
CC(Sc1ncnc2ccccc12)C(=O)Nc1ccc2c(c1)OCCO2 (stereo not drawn)	SIAE primary 23.7 | SIAE inh conf inactive
N=c1n(CCN2CCCCC2)c2ccccc2n1CC(O)c1cccc(Br)c1 (stereo not drawn)	SIAE primary 33 | SIAE inh conf inactive
COc1ccccc1C1=NOC(Cn2c(NCC3CCCO3)nc3c2c(=O)n(C)c(=O)n3C)C1 (stereo not drawn)	SIAE primary 17.4 | SIAE inh conf inactive
CC(=O)c1cc(-c2ccc3[nH]ccc3c2)c(=O)n2c1CCC2	none
Cc1ccc(C(=O)C(OC(=O)CCC(=O)Nc2cccc(C)c2)c2ccccc2)cc1 (stereo not drawn)	SIAE primary 20.8 | SIAE inh conf inactive
Cc1ccc(/C=N/Nc2ccnc3cc(Cl)ccc23)c(C)c1	SIAE primary 44.4 | SIAE inh conf 58.7
COc1cccc(Nc2nc(-c3cccc(N4C(=O)c5ccccc5C4=O)c3)cs2)c1	SIAE primary 24.4 | SIAE inh conf inactive
CCN1CCN(Cc2ccc(NC(=O)c3ccc(C)c(NC(=O)c4nccn4C)c3)cc2C(F)(F)F)CC1	none
CC1CCN(S(=O)(=O)c2ccc(F)c(C(=O)O)c2)CC1	SIAE primary 24.5 | SIAE inh conf inactive
CCOC(=O)N1CCN(C(=O)c2oc3ccc(S(=O)(=O)N4CCCCC4)cc3c2C)CC1	none
CCNC(=O)C[C@H]1CC[C@H]2[C@@H](COc3ccc(NC(=O)Nc4ccccc4)cc3C(=O)N2C)O1	none
O=C(Nc1cccc(-c2csc(Nc3ccccc3)n2)c1)c1cc([N+](=O)[O-])cc(C(F)(F)F)c1	SIAE primary 32.2 | SIAE inh conf inactive
O=C(O)c1cccc(NS(=O)(=O)c2ccc(Cl)c(C(=O)O)c2)c1	SIAE primary 18 | SIAE inh conf inactive
Nc1cc(N)cc(-c2nc3ccccc3o2)c1	SIAE primary 25 | SIAE inh conf inactive
CCOc1ccccc1CNc1ccc(O)cc1	TDP2 inh 26, LEDGF integ inh 25, SIAE primary 34 | SIAE inh conf inactive
Nc1ccccc1NC1=CC(=O)CC(c2ccco2)C1 (stereo not drawn)	SIAE primary 19.0 | SIAE inh conf inactive
O=C(OC12CCCN(C1)/C(=C/c1ccncc1)C2)c1ccccc1 (stereo not drawn)	none
CCOC(=O)[C@]12CCCC3=C1N(CCC3)C(=O)[C@@H](CC(=O)NCc1ccc(OC)c(OC)c1)C2	none
N#CCCCc1cn(-c2ccc(-c3noc4c3C(=O)N(CC(=O)N3CCOCC3)CC4)cc2)nn1	none
S=C(Nc1ccc(Br)cc1)OC1CCC12CCC(c1ccccc1)CC2 (stereo not drawn)	none
Cc1ccc(NCc2ccccc2OCc2ccccc2F)cc1	none
COc1ccc(NC(=O)CSc2nnc(-c3n[nH]c4c3CCC4)n2N)cc1	none
COCCCn1cc(CN2CC=CS2(=O)=O)nn1	none
FC(F)(F)Oc1ccc(Cn2ccc3ccc(-c4ccc5ccn(Cc6ccccc6)c5c4)cc32)cc1	none

Compound activity (PubChem BioAssay)
